In ChEMBL document CHEMBL1671867, “Novel polymyxin derivatives carrying only three positive charges are effective antibacterial agents” (Antimicrob Agents Chemother, 2008):
Values after ≈ are worked out from the molar mass of the structure shown.

Tests used:
Klebsiella pneumoniae [1] = assay: Antibacterial activity against Klebsiella pneumoniae ATCC 13883 by Etest method in presence of 1 ug/ml NAB7061; format: functional
In short: (§1)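 MICs of the antibiotic taken from E-strips on Mueller-Hinton agar, run both with and without peptide. […] Inoculum was prepared per the strip manufacturer, matching CLSI M2-A9.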

Escherichia coli [2] = assay: Antibacterial activity against Escherichia coli ATCC […] by Etest method in presence of NAB7061; format: functional
Enterobacter cloacae [3] = assay: Antibacterial activity against Enterobacter cloacae ATCC 23355 […] by Etest method in presence of NAB7061; format: functional
Acinetobacter baumannii = assay: Antibacterial activity against Acinetobacter baumannii F264 by Etest method in presence of 0.5 ug/ml NAB739; format: functional
Klebsiella pneumoniae [4] = assay: Antibacterial activity against Klebsiella pneumoniae ATCC 13883 by Etest method in presence of 2 ug/ml NAB7061; format: functional; in short: as §1
Pseudomonas aeruginosa [5] = assay: Antibacterial activity against Pseudomonas aeruginosa ATCC 27853by Etest method in presence of […] NAB739; format: functional
Escherichia coli [6] = assay: Antibacterial activity against 5 x 10^5 CFU/ml Escherichia coli ATCC 25992 in presence of 16 ug/ml NAB7061 by Checkerboard method; format: functional
Escherichia coli [7] = assay: microbe, parasite or virus in culture; settings: ATCC 25992
Klebsiella pneumoniae [8] = assay: Antibacterial activity against Klebsiella pneumoniae ATCC 13883 by Etest method in presence of 4 ug/ml NAB7061; format: functional; in short: as §1
Enterobacter cloacae [9] = assay: Antibacterial activity against Enterobacter cloacae ATCC 23355 […] by Etest method in presence of 1 ug/ml NAB7061; format: functional
Serratia marcescens = assay: Antibacterial activity against Serratia marcescens ATCC 8100 by Etest method in presence of 4 ug/ml NAB7072; format: functional
Escherichia coli [10] = assay: Antibacterial activity against Escherichia coli ATCC […] by Etest method in presence of 2 ug/ml NAB7062; format: functional
Proteus vulgaris = assay: Antibacterial activity against Proteus vulgaris ATCC 13315 by Etest method in presence of 4 ug/ml NAB7074; format: functional
Escherichia coli [11] = assay: Antibacterial activity against 5 x 10^5 CFU/ml Escherichia coli ATCC 25992 in presence of 8 ug/ml NAB7061 by Checkerboard method; format: functional
Escherichia coli [12] = assay: microbe, parasite or virus in culture; settings: ATCC 25992; remark: listed apart in the source
Citrobacter freundii = assay: Antibacterial activity against Citrobacter freundii ATCC 8090 by Etest method in presence of 4 ug/ml NAB7069; format: functional
Pseudomonas aeruginosa [13] = assay: Antibacterial activity against Pseudomonas aeruginosa ATCC 27853 by Etest method in presence of 4 ug/ml NAB7075; format: functional

CO[C@H]1/C=C/O[C@@]2(C)Oc3c(C)c(O)c4c(O)c(c(/C=N/N5CCN(C)CC5)c(O)c4c3C2=O)NC(=O)/C(C)=C\C=C\[C@H](C)[C@H](O)[C@@H](C)[C@@H](O)[C@@H](C)[C@H](OC(C)=O)[C@@H]1C [RIFAMPIN]
MIC (Klebsiella pneumoniae [1]): 1.5 µg/mL
fractional inhibitory concentration index (FICI) (Escherichia coli [2]): 0.071
MIC (Enterobacter cloacae [3]): 0.26 µg/mL
MIC (Acinetobacter baumannii): 0.094 µg/mL
MIC (Klebsiella pneumoniae [4]): 0.25 µg/mL
MIC (Pseudomonas aeruginosa [5]): 32 µg/mL
MIC (Escherichia coli [6]): 0.031 µg/mL
MIC (Escherichia coli [7]): 8 µg/mL (≈ 9.72 µM)
MIC (Klebsiella pneumoniae [8]): 0.064 µg/mL
MIC (Enterobacter cloacae [9]): 8 µg/mL
MIC (Serratia marcescens): 16 µg/mL
MIC (Escherichia coli [10]): 0.064 µg/mL
MIC (Proteus vulgaris): 1 µg/mL
MIC (Escherichia coli [11]): 0.031 µg/mL
MIC (Escherichia coli [12]): 8 µg/mL (≈ 9.72 µM)
MIC (Citrobacter freundii): 0.023 µg/mL
MIC (Pseudomonas aeruginosa [13]): 12 µg/mL
